ASAP1 GAP inh: inhibitors of human ASAP1 ArfGAP activity, primary screen, biochemical, fluorescence polarization; ASAP1-stimulated ARF1 GTP hydrolysis, GDP FP detection; inhibition, % at 16.5 µM; 360,000 tested, 0.19% active; AID 624377, 2012; in the data active means inhibition above about 25%;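 further: 0% = vehicle with enzyme and substrate and 100% = no enzyme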
Target sequence (Q9ULH1 325-724 limits assumed): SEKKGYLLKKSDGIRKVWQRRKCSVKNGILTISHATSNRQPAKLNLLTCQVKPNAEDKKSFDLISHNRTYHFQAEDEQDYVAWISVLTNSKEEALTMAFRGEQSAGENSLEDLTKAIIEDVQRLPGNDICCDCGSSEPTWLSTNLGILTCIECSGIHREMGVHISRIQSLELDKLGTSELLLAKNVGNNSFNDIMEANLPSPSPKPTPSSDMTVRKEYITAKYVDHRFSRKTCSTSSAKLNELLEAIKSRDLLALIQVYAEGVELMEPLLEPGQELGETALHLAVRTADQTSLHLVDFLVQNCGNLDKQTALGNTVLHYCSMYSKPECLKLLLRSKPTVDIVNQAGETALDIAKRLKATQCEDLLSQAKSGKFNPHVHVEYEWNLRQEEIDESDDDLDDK
esBAF inh: Bmi1 luciferase reporter increase in mESCs, primary screen, esBAF inhibitor project, mouse ES cells, Bmi1 luciferase knock-in, single point | 24 h; 100% = twice the neutral-well signal | reporter increase, % at 12.5 µM | 350,000 tested, 2% active | AID 602393, 2012; in the data active means activation above about 40%;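 further: 0% = median of the plate's neutral control wells and 100% = double that signal; a rise in the Bmi1 reporter signal indicates esBAF inhibition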
SMARCA2 act: SMARCA2 (BRM) function activators, primary screen, cell-based, luminescence, high throughput; MG213 cells, MMTV-luciferase reporter, dexamethasone, overnight; activation, % at 9.1 µM; 370,000 tested, 1% active; in the data active means activation above about 7.8%;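 further: 0% = vehicle wells and 100% = reference activator wells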
ARFGAP1 inhibitor: inhibitors of rat ARFGAP1 GAP activity, primary screen, biochemical, fluorescence polarization, GDP tracer; 360,000 tested, 0.26% active; ADP-ribosylation factor GTPase-activating protein 1 (Rattus norvegicus), Q62848; AID 651572, 2012; inhibition, % at 16.5 µM; Arfgap1-stimulated ARF1 GTP hydrolysis, GDP FP detection;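 active means inhibition above a per-plate limit, mean inhibition of low control wells plus 3 SD, cut at about 25% in these data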;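 further: 0% = DMSO wells with enzyme and 100% = wells lacking Arfgap1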
Target sequence (Q62848 1-136 limits assumed): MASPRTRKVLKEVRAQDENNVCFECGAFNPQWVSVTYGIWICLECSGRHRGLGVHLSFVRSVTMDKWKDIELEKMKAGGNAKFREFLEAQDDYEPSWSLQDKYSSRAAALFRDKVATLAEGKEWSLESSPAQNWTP
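Repeats: one replicate per compound; assay system: rat Arfgap1 catalytic domain, aa 1-136; times: enzyme reaction 120 min at 25 °C after 20 min preincubation; detection: FP of antibody-bound GDP Alexa 633 tracer, ex 620/em 688 nm; benchmarks: high control wells lacking Arfgap1, low control full reaction with DMSO; reagent: human ARF1(Δ1-17)-GTP substrate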
ASAP1 GAP conf: ASAP1 GAP activity inhibitors, confirmation, biochemical, fluorescence polarization, human, triplicate | shares compounds with ASAP1 GAP inh | ASAP1-stimulated Arf1 GTPase, GDP fluorescence polarization | inhibition, % at 16.5 µM | 620 tested, 37% active | AID 624431, 2012;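 active means mean inhibition over triplicates exceeds the hit threshold derived for the earlier primary screening run, cut at about 25% in these data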
Starred values were filed as active, the others as inactive. A selection: hits, their analogues and other compounds. The true share with any hit is near 2.6%.

COc1cc(OC)c(C(=O)NCc2ccco2)cc1OC was read as ASAP1 GAP inh -5, esBAF inh 0, SMARCA2 act -1 and ARFGAP1 inhibitor -5.
For O=C(O)C1Nc2c(O)cccc2C2C=CCC12 (stereo not drawn) the results were ASAP1 GAP inh 26*, SMARCA2 act -4, ARFGAP1 inhibitor -3 and ASAP1 GAP conf 20.
`O=C(C[C@@H]1C[C@H]2c3cc(NC(=O)Nc4ccc(F)cc4)ccc3O[C@H]2[C@H](CO)O1)NCC(F)(F)F` gave esBAF inh -1.
For COc1cc(/C=C2\SC(c3ccc(C)cc3)=NC2=O)cc(OC)c1O the results were ASAP1 GAP inh 25*, SMARCA2 act -1, ARFGAP1 inhibitor 9 and ASAP1 GAP conf 36*.
Screening O=C(CNC(=O)c1ccc(F)cc1)Nc1ccccc1C(F)(F)F returned ASAP1 GAP inh 25*, SMARCA2 act -3, ARFGAP1 inhibitor -11 and ASAP1 GAP conf 1.
Cc1ccc(C=NNC(=O)c2cc(-c3cccnc3)nc3ccccc23)o1 was read as ASAP1 GAP inh 25*, esBAF inh -10, SMARCA2 act 0, ARFGAP1 inhibitor 3 and ASAP1 GAP conf 10.
`COc1ccc(/C=N/Nc2ccc([N+](=O)[O-])cc2)cc1O` gave ASAP1 GAP inh 25*, esBAF inh 81*, SMARCA2 act 2, ARFGAP1 inhibitor 22 and ASAP1 GAP conf 31*.
Screening CC(C)(C)N/N=C1\CC(c2ccccc2)Oc2ccccc21 (stereo not drawn) returned ASAP1 GAP inh -1, SMARCA2 act 3 and ARFGAP1 inhibitor -2.
`O=C(CC1C[C@H](C(=O)N2CCOCC2)[C@@]2(CCC3CCCC3)c3[nH]c4ccccc4c3CCN2C1=O)NCCc1ccccn1` (stereo partly drawn) gave ASAP1 GAP inh -5, esBAF inh 16, SMARCA2 act -3 and ARFGAP1 inhibitor 9.
For NS(=O)(=O)c1ccc(NC(=O)CN2CCN(S(=O)(=O)/C=C/c3ccccc3)CC2)cc1 the results were ASAP1 GAP inh 30*, esBAF inh -5, SMARCA2 act -2, ARFGAP1 inhibitor 9 and ASAP1 GAP conf 4.
For COc1ccc(C(=O)Nc2ccc3c(c2)C(=O)c2ccccc2C3=O)cc1OC the results were ASAP1 GAP inh 27*, SMARCA2 act 3, ARFGAP1 inhibitor 5 and ASAP1 GAP conf 40*.
`COc1cc(OC)cc(C(=O)N[C@H](C(=O)OCC(=O)c2c[nH]c3ccccc23)C(C)C)c1` gave ASAP1 GAP inh 28*, esBAF inh 7, SMARCA2 act -2, ARFGAP1 inhibitor 16 and ASAP1 GAP conf 13.
`Nc1nc(-c2ccc(C(=O)O)cc2)cs1` gave ASAP1 GAP inh 14, esBAF inh -4, SMARCA2 act -3 and ARFGAP1 inhibitor -2.
`C/C=C/c1ccc([C@@H]2[C@H]3CN(C(=O)Nc4ccc(F)cc4)CCCCN3[C@H]2CO)cc1` gave esBAF inh -1.
Screening CC(C)(C)c1ccc(-c2noc(CCC(N)=O)n2)cc1 returned ASAP1 GAP inh 0, esBAF inh -79, SMARCA2 act -12 and ARFGAP1 inhibitor 1.
For c1c2c(cc3sc(N4CCOCC4)nc13)OCCO2 the results were ASAP1 GAP inh -7, esBAF inh -79, SMARCA2 act -3 and ARFGAP1 inhibitor -1.
For COc1ccc(/C=N/NC(=O)c2nc(-c3ccccc3)cc(-c3ccccc3)n2)cc1O the results were ASAP1 GAP inh 26*, SMARCA2 act -2, ARFGAP1 inhibitor 11 and ASAP1 GAP conf 32*.
`Nc1ccc2c(c1)Cc1cc(N)c(Br)cc1-2` gave ASAP1 GAP inh 11, SMARCA2 act 4 and ARFGAP1 inhibitor 19.
CCOC(=O)Nc1ccc2c(c1)C(=NO)c1ccccc1-2 was read as ASAP1 GAP inh 28*, SMARCA2 act 7, ARFGAP1 inhibitor 12 and ASAP1 GAP conf 21.
CC(C)C#Cc1cnc2c(c1)C(=O)N([C@H](C)CO)C[C@H](C)[C@@H](CN(C)Cc1cncnc1)O2 was read as esBAF inh 4.
Screening O=C(C[C@@H]1C=C[C@H](NC(=O)c2ccccn2)[C@H](CO)O1)NCc1cc(F)cc(F)c1 returned esBAF inh -5.
Screening CC1CCN(C(=O)COC(=O)c2cc3ccccc3cc2O)CC1 returned ASAP1 GAP inh 26*, esBAF inh 10, SMARCA2 act 6, ARFGAP1 inhibitor 8 and ASAP1 GAP conf 15.
COc1ccccc1/C=N/n1cnnc1 was read as ASAP1 GAP inh 9, esBAF inh 7, SMARCA2 act -4 and ARFGAP1 inhibitor 1.
For CC(=O)c1cccc(NC(=S)NC(=O)c2ccccc2Cl)c1 the results were ASAP1 GAP inh 6, SMARCA2 act 5 and ARFGAP1 inhibitor 9.
For O=C1C(O)=C(O)C(=O)c2ccccc21 the results were ASAP1 GAP inh 30*, esBAF inh 7, SMARCA2 act 0, ARFGAP1 inhibitor 4 and ASAP1 GAP conf 10.
`CN1C(=O)c2cc(NC(=O)C3CCCCC3)ccc2OC[C@@H]2O[C@@H](CC(=O)NCCc3ccncc3)CC[C@@H]21` gave esBAF inh -1.
Cc1csc(NC(=O)c2cc3ccccc3o2)n1 was read as ASAP1 GAP inh -2, esBAF inh -28, SMARCA2 act 4 and ARFGAP1 inhibitor -11.
For COc1ccc(OCc2cc(C(=O)NC3CCOCC3)no2)c2ccccc12 the results were ASAP1 GAP inh 30*, SMARCA2 act 2, ARFGAP1 inhibitor 0 and ASAP1 GAP conf 2.
For COCC1CCN(C(=O)C2CCC(=O)N(C3CCCC3)C2)CC1 (stereo not drawn) the results were ASAP1 GAP inh -9, esBAF inh 12, SMARCA2 act 1 and ARFGAP1 inhibitor 0.
CCC(=O)Nc1ccc2c(c1)C(=O)N(C)C[C@H](OC)[C@@H](C)CN(Cc1ccccc1F)[C@@H](C)CO2 was read as esBAF inh 1.
`O=C(C[C@H]1CC[C@H](NC(=O)Nc2ccc3c(c2)OCO3)[C@H](CO)O1)NCc1ccc(Cl)cc1` gave esBAF inh 2.
Screening Cn1c(/C=N/NC(=O)c2ccccc2)nc2ccccc21 returned ASAP1 GAP inh -1, esBAF inh 26, SMARCA2 act -1 and ARFGAP1 inhibitor -2.
For CC=Cc1ccc2n(c1=O)C[C@H]1[C@H](CO)[C@@H](C(=O)NCc3ccncc3)N(Cc3ccncc3)[C@@H]21 (mixture of isomers) the results were esBAF inh -3.

High-throughput results deposited in PubChem by several laboratories.
